Test results taken from ChEMBL document CHEMBL3526048, “In vitro metabolism of rivoglitazone, a novel peroxisome proliferator-activated receptor γ agonist, in rat, monkey, and human liver microsomes and freshly isolated hepatocytes” (Drug Metab Dispos, 2011).

Key:
[1] = Drug metabolism in rat hepatocytes assessed as formation of 2-hydroxy-3-(4-((6-methoxy-1-methyl-1H-benzo[d]imidazol-2-yl)methoxy)phenyl)propanamide at 30 uM after 3 hrs by radio-HPLC/LC-MS/MS analysis in presence of NADPH-generating system and NADPH-generating system/SAM; type: ADME, cell-based, Hepatocyte
Cytochrome P450 2C8 [2] = target: T1, Cytochrome P450 2C8 (Homo sapiens, UniProt P10632); test: (§1) Activity of human CYP2C8 expressed in microsomes isolated from baculovirus infected insect cell assessed as enzyme-mediated 3-(4-((6-methoxy-1-methyl-1H-benzo[d]imidazol-2-yl)methoxy)phenyl)-2-(methylsulfinyl)propanamide formation at 20 uM after 2 hrs by radio-HPLC/LC-MS/MS analysis in presence of NADPH-generating system/SAM; type: ADME
T1 sequence (P10632 whole entry): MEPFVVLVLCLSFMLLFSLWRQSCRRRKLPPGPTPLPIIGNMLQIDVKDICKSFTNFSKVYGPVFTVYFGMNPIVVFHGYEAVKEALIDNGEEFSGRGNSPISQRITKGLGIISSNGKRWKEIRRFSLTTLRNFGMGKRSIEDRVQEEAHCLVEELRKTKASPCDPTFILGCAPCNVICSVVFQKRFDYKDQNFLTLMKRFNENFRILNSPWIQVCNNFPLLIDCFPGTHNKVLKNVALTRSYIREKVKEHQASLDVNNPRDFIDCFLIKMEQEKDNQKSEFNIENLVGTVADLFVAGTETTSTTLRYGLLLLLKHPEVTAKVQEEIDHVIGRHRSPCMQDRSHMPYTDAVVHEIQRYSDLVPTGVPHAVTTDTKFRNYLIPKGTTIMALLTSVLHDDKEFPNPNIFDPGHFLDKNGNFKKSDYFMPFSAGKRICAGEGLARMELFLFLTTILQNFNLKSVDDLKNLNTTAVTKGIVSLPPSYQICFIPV

Cytochrome P450 2C8 [3] = target: T1, Cytochrome P450 2C8; test: (§2) Activity of human CYP2C8 expressed in microsomes isolated from baculovirus infected insect cell assessed as enzyme-mediated 2-mercapto-3-(4-((6-methoxy-1-methyl-1H-benzo[d]imidazol-2-yl)methoxy)phenyl)propanamide formation at 20 uM after 2 hrs by radio-HPLC/LC-MS/MS analysis in presence of NADPH-generating system and NADPH-generating system/SAM; type: ADME
Method in brief: (§3)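 Baculovirus/insect-cell microsomes expressing single human CYPs, 1 mg/ml protein, with 50 mM potassium phosphate (pH 7.4) or 100 mM Tris-HCl (pH 7.5). NADPH-generating system: 2 mM NADP⁺, 20 mM glucose 6-phosphate, 2 units/ml G6PDH, 10 mM MgCl₂. [¹⁴C]rivoglitazone at 20 μM, 2 h at 37°C with shaking. Control used insect-cell control supersomes. Stopped with acetonitrile; supernatant concentrated under nitrogen; metabolites analysed by radio-HPLC, LC-MS and LC-MS/MS.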

[4] = target: T2, UDP-glucuronosyltransferase 1A3 (Homo sapiens, UniProt P35503); test: Activity of human UGT1A3 expressed in microsomes isolated from baculovirus infected insect cell assessed as enzyme-mediated 5-hydroxy-5-(4-((6-methoxy-1-methyl-1H-benzo[d]imidazol-2-yl)methoxy)benzyl)thiazolidine-2,4-dione formation at 20 uM after 4 hrs by radio-HPLC/LC-MS/MS analysis in presence of NADPH-generating system and NADPH-generating system/SAM in presence of UDPGA and UDPGA/SAM; type: ADME
T2 sequence (P35503 whole entry): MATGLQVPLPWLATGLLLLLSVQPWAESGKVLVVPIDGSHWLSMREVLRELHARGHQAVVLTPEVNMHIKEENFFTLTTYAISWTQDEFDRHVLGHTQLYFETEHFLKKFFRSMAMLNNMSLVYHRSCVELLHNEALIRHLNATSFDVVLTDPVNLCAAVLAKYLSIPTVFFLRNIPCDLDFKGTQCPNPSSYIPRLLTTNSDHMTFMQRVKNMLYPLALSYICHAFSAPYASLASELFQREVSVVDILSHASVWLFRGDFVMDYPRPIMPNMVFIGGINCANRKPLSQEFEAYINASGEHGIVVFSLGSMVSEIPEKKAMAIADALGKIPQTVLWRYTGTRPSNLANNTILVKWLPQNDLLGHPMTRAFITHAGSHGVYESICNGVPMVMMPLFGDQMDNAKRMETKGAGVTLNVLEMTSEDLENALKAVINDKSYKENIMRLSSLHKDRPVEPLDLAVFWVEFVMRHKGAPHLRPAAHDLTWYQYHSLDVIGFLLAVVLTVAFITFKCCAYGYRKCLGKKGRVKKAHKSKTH

[5] = Drug metabolism in monkey hepatocytes assessed as formation of 3-(4-((6-methoxy-1-methyl-1H-benzo[d]imidazol-2-yl)methoxy)phenyl)-2-(methylthio)propanamide at 30 uM after 3 hrs by radio-HPLC/LC-MS/MS analysis in presence of NADPH-generating system/SAM; settings: cynomolgus monkey
Cytochrome P450 3A4 [6] = target: T3, Cytochrome P450 3A4 (Homo sapiens, UniProt P08684); test: Activity of human CYP3A4 expressed in microsomes isolated from baculovirus infected insect cell assessed as enzyme-mediated 3-(4-((6-methoxy-1-methyl-1H-benzo[d]imidazol-2-yl)methoxy)phenyl)-2-(methylsulfonyl)propanamide formation at 20 uM after 2 hrs by radio-HPLC/LC-MS/MS analysis in presence of NADPH-generating system/SAM; type: ADME
Cytochrome P450 2C8 [7] = target: T1, Cytochrome P450 2C8; test: as §2, with “2-hydroxy-3-(4-((6-methoxy-1-methyl-1H-benzo[d]imidazol-2-yl)methoxy)phenyl)propanamide” for “2-mercapto-3-(4-((6-methoxy-1-methyl-1H-benzo[d]imidazol-2-yl)methoxy)phenyl)propanamide”; type: ADME; method in brief: as §3
Cytochrome P450 3A4 [8] = target: T3, Cytochrome P450 3A4; test: as §1, with “CYP3A4” for “CYP2C8”; type: ADME
Liver microsome = test: Drug metabolism in human liver microsomes assessed as formation of 5-hydroxy-5-(4-((6-methoxy-1-methyl-1H-benzo[d]imidazol-2-yl)methoxy)benzyl)thiazolidine-2,4-dione at 20 uM after 2 hrs by radio-HPLC/LC-MS/MS analysis in presence of NADPH-generating system and NADPH-generating system/SAM; type: ADME
Cytochrome P450 3A5 = Cytochrome P450 3A5 (Homo sapiens, UniProt P20815); test: Activity of human CYP3A5 expressed in microsomes isolated from baculovirus infected insect cell assessed as enzyme-mediated 2-((4-((2,4-dioxothiazolidin-5-yl)methyl)phenoxy)methyl)-1-methyl-1H-benzo[d]imidazol-6-yl hydrogen sulfate formation at 20 uM after 2 hrs by radio-HPLC/LC-MS/MS analysis; type: ADME
Method in brief: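 Baculovirus-insect-cell microsomes expressing the human CYP (1 mg/ml protein) were incubated with [14C]rivoglitazone (20 μM) in 50 mM potassium phosphate (pH 7.4) or 100 mM Tris-HCl (pH 7.5) with an NADPH-generating system (2 mM NADP+, 20 mM glucose 6-phosphate, 2 units/ml G6PDH, 10 mM MgCl2) for 2 h at 37°C. Insect-cell control supersomes served as the control. Reactions were stopped with acetonitrile, and the concentrated supernatants were analysed by radio-HPLC, LC-MS and LC-MS/MS.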

[9] = Drug metabolism in human hepatocytes assessed as formation of 2-hydroxy-3-(4-((6-methoxy-1-methyl-1H-benzo[d]imidazol-2-yl)methoxy)phenyl)propanamide at 30 uM after 3 hrs by radio-HPLC/LC-MS/MS analysis in presence of NADPH-generating system and NADPH-generating system/SAM; type: ADME, cell-based, Hepatocyte

T3 sequence (P08684 whole entry): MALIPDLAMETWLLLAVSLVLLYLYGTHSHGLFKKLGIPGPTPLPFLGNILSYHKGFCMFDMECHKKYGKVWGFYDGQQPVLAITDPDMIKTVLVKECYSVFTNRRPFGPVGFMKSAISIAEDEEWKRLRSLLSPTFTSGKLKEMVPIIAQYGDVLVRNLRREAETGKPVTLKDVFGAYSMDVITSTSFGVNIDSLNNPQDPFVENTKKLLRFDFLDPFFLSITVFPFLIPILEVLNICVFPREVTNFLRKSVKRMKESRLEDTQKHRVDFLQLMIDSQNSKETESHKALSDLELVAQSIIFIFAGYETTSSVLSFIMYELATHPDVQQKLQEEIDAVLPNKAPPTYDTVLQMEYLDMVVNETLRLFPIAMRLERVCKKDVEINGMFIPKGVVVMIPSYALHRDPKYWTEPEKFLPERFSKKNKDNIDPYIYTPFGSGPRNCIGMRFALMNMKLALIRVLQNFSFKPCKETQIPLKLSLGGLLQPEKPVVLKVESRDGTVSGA
Sequence of Cytochrome P450 3A5 (P20815 whole entry): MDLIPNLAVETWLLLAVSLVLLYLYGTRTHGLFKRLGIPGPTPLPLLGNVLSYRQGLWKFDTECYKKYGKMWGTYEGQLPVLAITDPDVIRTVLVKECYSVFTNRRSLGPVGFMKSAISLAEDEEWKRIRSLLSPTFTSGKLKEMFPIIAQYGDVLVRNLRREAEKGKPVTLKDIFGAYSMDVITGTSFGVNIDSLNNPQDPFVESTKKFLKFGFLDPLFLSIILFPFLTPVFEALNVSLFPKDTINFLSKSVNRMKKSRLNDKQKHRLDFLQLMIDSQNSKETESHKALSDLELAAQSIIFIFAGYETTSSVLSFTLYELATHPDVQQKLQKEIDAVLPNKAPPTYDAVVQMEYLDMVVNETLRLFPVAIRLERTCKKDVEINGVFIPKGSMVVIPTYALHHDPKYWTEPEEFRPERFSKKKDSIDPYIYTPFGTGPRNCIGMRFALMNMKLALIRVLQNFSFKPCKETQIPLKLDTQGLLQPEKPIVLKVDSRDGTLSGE

Drug metabolism [1]: metabolite_not_detected
Drug metabolism (Cytochrome P450 2C8 [2]): metabolite_not_detected
Drug metabolism (Cytochrome P450 2C8 [3]): metabolite_detected
Drug metabolism [4]: metabolite_not_detected
Drug metabolism [5]: metabolite_detected
Drug metabolism (Cytochrome P450 3A4 [6]): metabolite_not_detected
Drug metabolism (Cytochrome P450 2C8 [7]): metabolite_detected
Drug metabolism (Cytochrome P450 3A4 [8]): metabolite_not_detected
Drug metabolism (Liver microsome): metabolite_detected
Drug metabolism (Cytochrome P450 3A5): metabolite_not_detected
Drug metabolism [9]: metabolite_not_detected
SMILES: COc1ccc2nc(COc3ccc(C[14CH]4SC(=O)NC4=O)cc3)n(C)c2c1.Cl (racemic)
